Data: ChEMBL document CHEMBL2021920, “Design, synthesis and biological evaluation of thiazole- and indole-based derivatives for the treatment of type II diabetes” (Eur J Med Chem, 2012)
Active and inactive are the calls of the source. No cut-off for these calls is given here.

Key:
[1] = test system: RAW264.7; test: Inhibition of LPS-stimulated TNFalpha production in mouse RAW264.7 cells at […] dosed simultaneously with LPS measured 24 hrs post dose by ELISA; type: functional
How it was run: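 RAW 264.7 macrophages were seeded and grown for 24 h. Test agents were then added together with LPS, and cells were incubated for a further 24 h before TNF-α output was determined. Results are expressed as percent inhibition.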

[2] = test system: Mus musculus; test: Antidiabetic effect in high-fat diet fed C57BL/6J mouse obesity model assessed as weight gain incidence at 50 mg/kg, po dosed once daily measured after 8 weeks relative to untreated control; type: functional
How it was run: (§1)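 C57BL/6J animals were kept on a 60% fat diet, or on normal food, for 8 weeks. High-fat groups were dosed orally at 50 mg/kg once daily (suspension in Tween 80/5% saline) or given vehicle, n = 8 per group. Body weight and food intake were followed over the study period.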

[3] = test system: Mus musculus; test: Effect on food intake in high-fat diet fed C57BL/6J mouse obesity model at 50 mg/kg, po dosed once daily measured after 8 weeks relative to untreated control; type: functional, organism-based; design: dose 50 mg/kg; how it was run: as §1
[4] = test system: Mus musculus; test: Antidiabetic effect in high-fat diet fed C57BL/6J mouse obesity model assessed as reduction in blood glucose at 50 mg/kg, po dosed once daily measured after 8 weeks relative to untreated control; type: functional, organism-based; design: dose 50 mg/kg
How it was run: (§2)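 Obese C57BL/6J animals on a 60% fat diet were given 50 mg/kg orally each day (suspension in Tween 80/5% saline) or vehicle, n = 8 per group. After 8 weeks, heart blood was taken under anaesthesia and spun at 5,000 g for 15 min at 4 °C. Plasma glucose, TG, TC and ALT were measured on a biochemistry analyzer.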

[5] = test system: Mus musculus; test: Antidiabetic effect in high-fat diet fed C57BL/6J mouse obesity model assessed as reduction in plasma triglyceride level at 50 mg/kg, po dosed once daily measured after 8 weeks relative to untreated control; type: functional; settings: 1344 h; how it was run: as §2
[6] = test system: Mus musculus; test: Antidiabetic effect in high-fat diet fed C57BL/6J mouse obesity model assessed as reduction in plasma total cholesterol level at 50 mg/kg, po dosed once daily measured after 8 weeks relative to untreated control; type: functional; settings: 1344 h; how it was run: as §2
[7] = test system: Mus musculus; test: Antidiabetic effect in high-fat diet fed C57BL/6J mouse obesity model assessed as reduction in plasma alanine aminotransferase level at 50 mg/kg, po dosed once daily measured after 8 weeks relative to untreated control; type: functional; settings: 1344 h; how it was run: as §2
[8] = test system: Mus musculus; test: Antidiabetic effect in high-fat diet fed C57BL/6J mouse obesity model assessed as improvement in glucose metabolism level at 50 mg/kg, po dosed once daily measured after 8 weeks by glucose tolerance test; type: functional, organism-based; design: dose 50 mg/kg
How it was run: (§3)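 Diet-induced obese C57BL/6J animals were fed a 60% fat diet for 8 weeks, then dosed orally with 50 mg/kg daily (suspension in Tween 80 and 5% saline) or vehicle, n = 8 per group. After a 12 h fast they received either an oral glucose load of 0.5 g/kg (5% glucose) or ip insulin at 2 U/Kg in saline. Blood glucose was read by glucose meter at 0, 15, 30, 60, 90 and 120 min.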

[9] = test system: Mus musculus; test: Antidiabetic effect in high-fat diet fed C57BL/6J mouse obesity model assessed as increase in insulin sensitivity level at 50 mg/kg, po dosed once daily measured after 8 weeks by insulin tolerance test; type: functional, organism-based; design: dose 50 mg/kg; how it was run: as §3
[10] = test system: Mus musculus; test: Antidiabetic effect in high-fat diet fed C57BL/6J mouse obesity model assessed as reduction in liver fat deposition at 50 mg/kg, po dosed once daily measured after 8 weeks by H&E staining; type: functional, organism-based; design: dose 50 mg/kg
How it was run: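 Livers came from high-fat-fed C57BL/6J animals that had 8 weeks of daily oral dosing at 50 mg/kg or vehicle. Tissue was fixed in 4% buffered formalin, embedded in paraffin or OCT, and serially sectioned. Sections were stained with H&E to assess fat deposition.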

[11] = molecular target: Fatty acid-binding protein, adipocyte (Mus musculus) (UniProt P04117); test: Inhibition of mouse ap2 by fluorescent 1,8-anilino-8-naphthalene sulfonate assay; settings: read-out: Ki(app)
Sequence of Fatty acid-binding protein, adipocyte (Mus musculus) (P04117 whole entry, looked up): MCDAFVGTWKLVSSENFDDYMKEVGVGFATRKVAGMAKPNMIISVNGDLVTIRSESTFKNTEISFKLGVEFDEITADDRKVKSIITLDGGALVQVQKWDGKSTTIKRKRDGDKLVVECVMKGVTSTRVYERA

Row | Structure (SMILES) | inhibition (INH) [1] [%] | other results
1 | O=C(O)/C=C/c1cn(Cc2cccc(F)c2)c2ccccc12 | 36.36 | –
2 | O=C(O)/C=C/c1cn(Cc2ccccc2F)c2ccccc12 | 95.47 | Activity [2]: 21.18%; Activity [3]: inactive; Activity [4]: Active; inhibition in vivo at 50 mg/kg [5]: 27.1%; inhibition in vivo at 50 mg/kg [6]: 38.5%; inhibition in vivo at 50 mg/kg [7]: 26.7%; Activity [8]: Active; Activity [9]: Active; Activity [10]: Active; Ki [11]: 33 nM
3 | COc1ccc2c(c1)c(/C=C/C(=O)O)cn2Cc1ccc(F)cc1 | 94.28 | –
4 | O=C(O)Cc1cn(Cc2ccccc2)c2ccccc12 | 52.17 | –
5 | O=C(O)/C=C/c1cn(Cc2ccccc2)c2ccccc12 | 18.17 | –
6 | Cc1ccc2c(c1)c(/C=C/C(=O)O)cn2Cc1ccccc1F | 11.18 | –
7 | O=C(O)/C=C/c1cn(Cc2cccc3ccccc23)c2ccccc12 | 93.28 | –
8 | O=C(O)CCC(=O)Nc1nc(-c2ccc(Cl)c(Cl)c2)cs1 | 12.38 | –
9 | O=C(O)CCC(=O)Nc1nc(-c2ccc(Cl)cc2)cs1 | 41.22 | –
10 | O=C(O)CSCC(=O)Nc1nc(-c2ccc(F)cc2)cs1 | 18.19 | –
11 | Cc1sc(NC(=O)CCC(=O)O)nc1-c1ccccc1 | 25.23 | –
12 | CC(C)c1ccc(Cn2cc(/C=C/C(=O)O)c3ccccc32)cc1 | 92.24 | –
13 | Cc1ccc(-c2csc(NC(=O)CCC(=O)O)n2)cc1 | 36.67 | –
14 | O=C(O)CCC(=O)Nc1nc(-c2ccc(C(F)(F)F)cc2)cs1 | 12.15 | –
15 | O=C(O)/C=C/c1cn(Cc2ccc([N+](=O)[O-])cc2)c2ccccc12 | 32.34 | –
16 | CCc1c(-c2ccccc2)c(-c2ccccc2)nn1-c1ccccc1-c1cccc(OCC(=O)O)c1 | 85.13 | –
17 | O=C(O)CSCC(=O)Nc1nc(-c2ccc([N+](=O)[O-])cc2)cs1 | 43.24 | –
18 | Cc1ccccc1Cn1cc(/C=C/C(=O)O)c2ccccc21 | – | inhibition [1]: inactive
19 | Cc1c(/C=C/C(=O)O)c2ccccc2n1Cc1ccccc1F | 93.27 | –
20 | O=C(O)CCC(=O)Nc1nc(-c2ccc(F)cc2)cs1 | 27.24 | –

Row | Structure (SMILES) | inhibition (INH) [1] [%] | other results
21 | O=C(O)CSCC(=O)Nc1nc(-c2ccc(Cl)cc2)cs1 | 23.45 | –
22 | O=C(O)CCC(=O)Nc1nc(-c2ccccc2Cl)cs1 | 8.56 | –
23 | Cc1c(/C=C/C(=O)O)c2ccccc2n1Cc1cccc(F)c1 | – | inhibition [1]: inactive
24 | O=C(O)CCC(=O)Nc1nc(-c2ccc(Cl)cc2Cl)cs1 | 35.15 | –
25 | O=C(O)/C=C/c1cn(Cc2ccc(F)cc2)c2ccccc12 | 86.78 | –
26 | O=C(O)CSCC(=O)Nc1nc(-c2ccc(C(F)(F)F)cc2)cs1 | 37.26 | –
27 | O=C(O)CCC(=O)Nc1nc(-c2ccc3ccccc3c2)cs1 | 58.75 | –
28 | Cc1ccc2c(c1)c(/C=C/C(=O)O)cn2Cc1cccc(F)c1 | – | inhibition [1]: inactive
29 | O=C(O)Cc1cn(Cc2cccc(F)c2)c2ccccc12 | – | inhibition [1]: inactive
30 | Cc1ccc(Cn2cc(/C=C/C(=O)O)c3ccccc32)cc1 | 66.56 | –
31 | Cc1ccccc1Cn1cc(CC(=O)O)c2ccccc21 | 14.29 | –
32 | N#Cc1ccc(Cn2cc(/C=C/C(=O)O)c3ccccc32)cc1 | 31.46 | –
33 | Cc1sc(NC(=O)CCC(=O)O)nc1-c1ccc(Cl)cc1 | 27.14 | –
34 | O=C(O)CCC(=O)Nc1nc(-c2ccc(F)c(F)c2)cs1 | 92.45 | –
35 | O=C(O)Cc1cn(Cc2ccc(F)cc2)c2ccccc12 | 92.24 | –
36 | COc1ccc2c(c1)c(/C=C/C(=O)O)cn2Cc1ccccc1F | 86.67 | –
37 | COc1ccc2c(c1)c(/C=C/C(=O)O)cn2Cc1cccc(F)c1 | – | inhibition [1]: inactive
38 | O=C(O)Cc1cn(Cc2ccccc2F)c2ccccc12 | 24.72 | –
39 | COc1ccc(-c2csc(NC(=O)CCC(=O)O)n2)cc1 | – | inhibition [1]: inactive
40 | CC(C)(C)c1ccc(Cn2cc(/C=C/C(=O)O)c3ccccc32)cc1 | 50.18 | –
